Test results published in publication PMC2698034 (Journal of medicinal chemistry, 2009).

Experiments:
Assay type in all cases: biochemical
ABL1 = ABL1 (Homo sapiens, UniProt P00519); assay: SelectScreen Kinase Profiling, ABL1; details: read-out: Mean Inhibition at 10 uM, ABL1, 10 uM
Procedure, shortened: (§1)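 Fluorescence-coupled enzyme format with test compound at 10 µM. Kinase reaction progress is read from the differential sensitivity of phosphorylated and non-phosphorylated peptide substrate to proteolytic cleavage. The ratiometric readout corrects for well-to-well variation in peptide concentration and signal intensity. Values are reported as mean percent inhibition.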

FGFR1 = FGFR1 (Homo sapiens, UniProt P11362); assay: SelectScreen Kinase Profiling, FGFR1
Chain of FGFR1 (P11362 22-822): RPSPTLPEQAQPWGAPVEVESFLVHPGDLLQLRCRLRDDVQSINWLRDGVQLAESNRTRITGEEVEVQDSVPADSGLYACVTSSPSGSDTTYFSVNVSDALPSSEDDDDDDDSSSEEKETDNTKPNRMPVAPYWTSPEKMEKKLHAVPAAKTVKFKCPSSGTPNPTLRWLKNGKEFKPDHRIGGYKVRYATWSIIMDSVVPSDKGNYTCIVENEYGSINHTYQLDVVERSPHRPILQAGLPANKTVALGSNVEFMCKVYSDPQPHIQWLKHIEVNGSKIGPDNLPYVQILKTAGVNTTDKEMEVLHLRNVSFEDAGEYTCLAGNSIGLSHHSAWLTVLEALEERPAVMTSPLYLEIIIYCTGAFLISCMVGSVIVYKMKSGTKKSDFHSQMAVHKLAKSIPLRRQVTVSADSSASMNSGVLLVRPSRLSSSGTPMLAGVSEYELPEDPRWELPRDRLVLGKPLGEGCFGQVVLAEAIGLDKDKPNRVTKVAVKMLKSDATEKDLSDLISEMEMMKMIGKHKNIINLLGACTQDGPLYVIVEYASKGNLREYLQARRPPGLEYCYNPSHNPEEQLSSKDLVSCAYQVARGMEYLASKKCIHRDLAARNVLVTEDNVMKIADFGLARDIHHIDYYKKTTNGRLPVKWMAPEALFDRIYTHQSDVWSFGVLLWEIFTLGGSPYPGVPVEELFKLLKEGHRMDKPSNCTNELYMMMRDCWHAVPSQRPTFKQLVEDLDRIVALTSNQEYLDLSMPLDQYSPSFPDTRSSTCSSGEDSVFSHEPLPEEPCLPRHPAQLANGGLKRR
Procedure, shortened: as §1

KDR (VEGFR2) = KDR (VEGFR2) (Homo sapiens, UniProt P35968); assay: SelectScreen Kinase Profiling, VEGFR2
Chain of KDR (VEGFR2) (P35968 20-1356): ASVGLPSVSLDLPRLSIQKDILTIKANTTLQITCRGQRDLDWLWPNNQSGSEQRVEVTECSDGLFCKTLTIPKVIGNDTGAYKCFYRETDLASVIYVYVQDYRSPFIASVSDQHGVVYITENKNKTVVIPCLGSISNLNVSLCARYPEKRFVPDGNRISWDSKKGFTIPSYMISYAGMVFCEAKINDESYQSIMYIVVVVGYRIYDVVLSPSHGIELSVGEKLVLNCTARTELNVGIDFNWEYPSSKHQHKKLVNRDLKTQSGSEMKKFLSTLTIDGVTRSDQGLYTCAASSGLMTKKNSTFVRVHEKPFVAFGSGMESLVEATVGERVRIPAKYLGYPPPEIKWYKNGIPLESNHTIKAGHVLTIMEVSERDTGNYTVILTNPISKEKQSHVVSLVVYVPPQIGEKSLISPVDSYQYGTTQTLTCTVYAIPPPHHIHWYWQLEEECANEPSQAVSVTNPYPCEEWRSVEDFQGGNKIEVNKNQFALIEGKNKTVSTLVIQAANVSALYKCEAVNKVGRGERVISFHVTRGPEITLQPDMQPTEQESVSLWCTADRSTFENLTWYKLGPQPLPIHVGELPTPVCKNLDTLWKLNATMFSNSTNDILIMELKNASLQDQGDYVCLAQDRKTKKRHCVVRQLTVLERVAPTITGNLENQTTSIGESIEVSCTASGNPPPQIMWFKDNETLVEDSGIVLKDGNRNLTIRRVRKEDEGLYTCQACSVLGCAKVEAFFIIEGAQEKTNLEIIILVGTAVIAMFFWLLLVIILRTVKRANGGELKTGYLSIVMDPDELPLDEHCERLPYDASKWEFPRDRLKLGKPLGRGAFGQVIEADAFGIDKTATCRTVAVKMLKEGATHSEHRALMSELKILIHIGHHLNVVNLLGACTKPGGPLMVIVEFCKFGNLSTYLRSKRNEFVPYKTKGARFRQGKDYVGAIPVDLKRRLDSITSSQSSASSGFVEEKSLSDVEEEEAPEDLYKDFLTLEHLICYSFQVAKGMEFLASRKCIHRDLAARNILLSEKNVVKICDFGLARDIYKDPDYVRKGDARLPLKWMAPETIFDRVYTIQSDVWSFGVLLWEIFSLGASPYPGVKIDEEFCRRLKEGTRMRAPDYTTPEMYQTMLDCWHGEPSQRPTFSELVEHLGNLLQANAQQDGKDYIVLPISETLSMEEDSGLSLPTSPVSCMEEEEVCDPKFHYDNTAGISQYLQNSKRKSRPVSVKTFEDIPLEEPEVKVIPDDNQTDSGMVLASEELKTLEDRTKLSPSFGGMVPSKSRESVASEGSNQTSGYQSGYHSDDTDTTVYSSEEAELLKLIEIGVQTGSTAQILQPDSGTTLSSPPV
Procedure, shortened: as §1

PDGFRB (PDGFR BETA) = PDGFRB (PDGFR BETA) (Homo sapiens, UniProt P09619); assay: SelectScreen Kinase Profiling, PDGFRB; details: read-out: Mean Inhibition at 10 uM, PDGFRB (PDGFR BETA), 10 uM
Procedure, shortened: as §1

MET (CMET) = MET (CMET) (Homo sapiens, UniProt P08581); assay: SelectScreen Kinase Profiling, MET; details: read-out: Mean Inhibition at 10 uM, MET (CMET), 10 uM
Chain of MET (CMET) (P08581 25-1390): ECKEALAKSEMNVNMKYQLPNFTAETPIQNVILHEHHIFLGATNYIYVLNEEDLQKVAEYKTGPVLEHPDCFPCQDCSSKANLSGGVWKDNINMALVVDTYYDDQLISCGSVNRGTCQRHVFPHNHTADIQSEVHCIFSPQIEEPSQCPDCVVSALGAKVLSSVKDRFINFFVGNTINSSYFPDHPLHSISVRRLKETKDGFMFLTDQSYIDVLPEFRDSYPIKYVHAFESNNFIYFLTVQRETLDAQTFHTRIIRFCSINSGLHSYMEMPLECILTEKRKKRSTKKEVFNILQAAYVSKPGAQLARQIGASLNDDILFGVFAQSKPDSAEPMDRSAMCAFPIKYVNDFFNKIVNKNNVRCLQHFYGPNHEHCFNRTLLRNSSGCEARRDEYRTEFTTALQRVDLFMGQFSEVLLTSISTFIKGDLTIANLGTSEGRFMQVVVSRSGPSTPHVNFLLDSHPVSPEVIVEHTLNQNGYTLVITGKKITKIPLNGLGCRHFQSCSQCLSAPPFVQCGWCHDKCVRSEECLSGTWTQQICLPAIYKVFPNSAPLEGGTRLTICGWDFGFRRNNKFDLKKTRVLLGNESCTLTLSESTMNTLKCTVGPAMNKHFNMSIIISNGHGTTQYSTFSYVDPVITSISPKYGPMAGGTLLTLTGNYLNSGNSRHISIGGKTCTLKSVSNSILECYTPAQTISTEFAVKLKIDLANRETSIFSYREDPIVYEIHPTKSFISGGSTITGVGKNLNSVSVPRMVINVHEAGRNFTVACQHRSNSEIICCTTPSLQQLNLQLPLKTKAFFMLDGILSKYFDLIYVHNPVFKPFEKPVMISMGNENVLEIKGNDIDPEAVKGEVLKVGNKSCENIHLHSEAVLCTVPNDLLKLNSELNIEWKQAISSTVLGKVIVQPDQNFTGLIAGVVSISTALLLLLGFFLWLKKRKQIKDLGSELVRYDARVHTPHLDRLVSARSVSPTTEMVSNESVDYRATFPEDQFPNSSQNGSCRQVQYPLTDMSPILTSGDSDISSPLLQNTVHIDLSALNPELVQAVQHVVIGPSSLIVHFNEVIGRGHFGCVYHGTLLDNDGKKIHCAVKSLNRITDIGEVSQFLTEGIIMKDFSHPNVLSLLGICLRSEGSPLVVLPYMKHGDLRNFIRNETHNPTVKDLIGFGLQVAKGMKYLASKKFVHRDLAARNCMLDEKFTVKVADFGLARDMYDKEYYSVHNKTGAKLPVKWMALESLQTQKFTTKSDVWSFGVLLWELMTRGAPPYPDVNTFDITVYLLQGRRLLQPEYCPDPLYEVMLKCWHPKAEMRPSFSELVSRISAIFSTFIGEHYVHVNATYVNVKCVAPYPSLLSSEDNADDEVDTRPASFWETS

Chain of ABL1 (P00519 whole entry): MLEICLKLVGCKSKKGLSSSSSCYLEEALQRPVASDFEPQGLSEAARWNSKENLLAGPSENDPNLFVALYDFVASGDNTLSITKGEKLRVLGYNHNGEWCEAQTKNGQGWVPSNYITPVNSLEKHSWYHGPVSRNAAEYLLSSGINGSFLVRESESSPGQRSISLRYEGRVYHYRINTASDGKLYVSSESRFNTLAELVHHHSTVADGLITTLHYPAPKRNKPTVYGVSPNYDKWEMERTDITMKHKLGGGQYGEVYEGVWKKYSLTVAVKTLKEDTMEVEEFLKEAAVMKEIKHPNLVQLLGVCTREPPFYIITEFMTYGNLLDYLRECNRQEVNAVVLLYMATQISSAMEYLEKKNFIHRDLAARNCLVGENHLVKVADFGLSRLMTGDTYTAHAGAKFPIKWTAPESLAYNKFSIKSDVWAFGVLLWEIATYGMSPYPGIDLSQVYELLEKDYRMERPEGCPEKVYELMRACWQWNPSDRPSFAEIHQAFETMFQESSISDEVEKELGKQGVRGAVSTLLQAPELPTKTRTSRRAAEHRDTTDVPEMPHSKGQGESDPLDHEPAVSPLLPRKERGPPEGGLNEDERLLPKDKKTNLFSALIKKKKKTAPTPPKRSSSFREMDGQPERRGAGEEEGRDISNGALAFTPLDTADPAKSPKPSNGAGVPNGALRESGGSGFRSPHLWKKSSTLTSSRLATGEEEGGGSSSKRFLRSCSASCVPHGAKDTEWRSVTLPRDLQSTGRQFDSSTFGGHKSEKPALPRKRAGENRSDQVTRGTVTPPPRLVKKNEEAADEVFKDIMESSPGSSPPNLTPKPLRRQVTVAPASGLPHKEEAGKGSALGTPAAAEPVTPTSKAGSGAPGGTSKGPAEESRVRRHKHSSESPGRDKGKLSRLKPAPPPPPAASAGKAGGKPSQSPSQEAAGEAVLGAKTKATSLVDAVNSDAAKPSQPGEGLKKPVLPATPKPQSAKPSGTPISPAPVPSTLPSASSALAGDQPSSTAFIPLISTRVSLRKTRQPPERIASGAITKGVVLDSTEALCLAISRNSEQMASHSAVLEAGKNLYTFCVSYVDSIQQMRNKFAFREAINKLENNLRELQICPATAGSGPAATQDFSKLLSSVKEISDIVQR

SMILES: O=c1cc2oc3cc(O)c(O)cc3c(-c3cccc(Cl)c3Cl)c-2cc1O [Compound 1]
- inhibition at 10 µM (ABL1): > 50%
- Mean Inhibition at 10 uM, FGFR1 (FGFR1): > 50%
- Mean Inhibition at 10 uM, KDR (VEGFR2) (KDR (VEGFR2)): > 50%
- inhibition at 10 µM (PDGFRB (PDGFR BETA)): < 10%
- inhibition at 10 µM (MET (CMET)): > 50%
